# In ChEMBL document CHEMBL3877308, “Design, synthesis and in vitro biological evaluation of oligopeptides targeting E. coli type I signal peptidase (LepB)” (Bioorg Med Chem, 2017):
# pIC50: −log10 of the molar value.
# Assays:
# Signal peptidase I = Signal peptidase I (Escherichia coli K-12, UniProt P00803); test: Inhibition of full length Escherichia coli His6-tagged LepB expressed in Escherichia coli C43(DE3) using dabcyl-VEVGGTATAGAFSRPGLE-(EDANS) as substrate preincubated for 10 mins followed by substrate addition measured for 2 hrs by FRET assay
# Summary of the method: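 Enzyme extracted from the membrane fraction with 1% reduced Triton X-100 and purified by metal-chelation chromatography in 0.5% detergent. Enzyme (final ~50 nM) was pre-incubated with compound for 10 min at 22 °C. The linear rise in EDANS donor fluorescence (dabcyl acceptor) was then followed at 22 °C for 2 h. IC50 came from non-linear regression of sigmoidal rate-versus-concentration curves.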
# [1] = molecular target: Signal peptidase I (Escherichia coli K-12) (UniProt P00803); test: Inhibition of full length Escherichia coli His6-tagged LepB expressed in Escherichia coli C43(DE3) assessed as residual activity at 2.5 uM using dabcyl-VEVGGTATAGAFSRPGLE-(EDANS) as substrate preincubated for 10 mins followed by substrate addition measured for 2 hrs by FRET assay relative to control
# Summary of the method: (§1)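 Enzyme came from the membrane fraction, extracted with 1% reduced Triton X-100 and purified by metal-chelation chromatography in 0.5% detergent. FRET pair was dabcyl acceptor and EDANS donor. EcLepB (final about 50 nM) was pre-incubated with compound 10 min at 22 °C. Reaction was then run with 8 µM substrate, following the linear fluorescence increase at 22 °C for 2 h.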
# [2] = molecular target: Signal peptidase I (Escherichia coli K-12) (UniProt P00803); test: Inhibition of full length Escherichia coli His6-tagged LepB expressed in Escherichia coli C43(DE3) assessed as residual activity at 5 uM using dabcyl-VEVGGTATAGAFSRPGLE-(EDANS) as substrate preincubated for 10 mins followed by substrate addition measured for 2 hrs by FRET assay relative to control; summary of the method: as §1
# [3] = molecular target: Signal peptidase I (Escherichia coli K-12) (UniProt P00803); test: Inhibition of full length Escherichia coli His6-tagged LepB expressed in Escherichia coli C43(DE3) at 100 uM using dabcyl-VEVGGTATAGAFSRPGLE-(EDANS) as substrate preincubated for 10 mins followed by substrate addition measured for 2 hrs by FRET assay relative to control; summary of the method: as §1
# [4] = molecular target: Signal peptidase I (Escherichia coli K-12) (UniProt P00803); test: Inhibition of full length Escherichia coli His6-tagged LepB expressed in Escherichia coli C43(DE3) assessed as residual activity at 10 uM using dabcyl-VEVGGTATAGAFSRPGLE-(EDANS) as substrate preincubated for 10 mins followed by substrate addition measured for 2 hrs by FRET assay relative to control; summary of the method: as §1
# [5] = molecular target: Signal peptidase I (Escherichia coli K-12) (UniProt P00803); test: Inhibition of full length Escherichia coli His6-tagged LepB expressed in Escherichia coli C43(DE3) assessed as residual activity at 0.002 uM using dabcyl-VEVGGTATAGAFSRPGLE-(EDANS) as substrate preincubated for 10 mins followed by substrate addition measured for 2 hrs by FRET assay relative to control; summary of the method: as §1
# [6] = molecular target: Signal peptidase I (Escherichia coli K-12) (UniProt P00803); test: Inhibition of full length Escherichia coli His6-tagged LepB expressed in Escherichia coli C43(DE3) assessed as residual activity at 1.25 uM using dabcyl-VEVGGTATAGAFSRPGLE-(EDANS) as substrate preincubated for 10 mins followed by substrate addition measured for 2 hrs by FRET assay relative to control; summary of the method: as §1
# [7] = molecular target: Signal peptidase I (Escherichia coli K-12) (UniProt P00803); test: Inhibition of full length Escherichia coli His6-tagged LepB expressed in Escherichia coli C43(DE3) assessed as residual activity at 0.625 uM using dabcyl-VEVGGTATAGAFSRPGLE-(EDANS) as substrate preincubated for 10 mins followed by substrate addition measured for 2 hrs by FRET assay relative to control; summary of the method: as §1
# [8] = molecular target: Signal peptidase I (Escherichia coli K-12) (UniProt P00803); test: Inhibition of full length Escherichia coli His6-tagged LepB expressed in Escherichia coli C43(DE3) assessed as residual activity at 0.156 uM using dabcyl-VEVGGTATAGAFSRPGLE-(EDANS) as substrate preincubated for 10 mins followed by substrate addition measured for 2 hrs by FRET assay relative to control; summary of the method: as §1
# [9] = molecular target: Signal peptidase I (Escherichia coli K-12) (UniProt P00803); test: Inhibition of full length Escherichia coli His6-tagged LepB expressed in Escherichia coli C43(DE3) assessed as residual activity at 0.02 uM using dabcyl-VEVGGTATAGAFSRPGLE-(EDANS) as substrate preincubated for 10 mins followed by substrate addition measured for 2 hrs by FRET assay relative to control; summary of the method: as §1
# [10] = molecular target: Signal peptidase I (Escherichia coli K-12) (UniProt P00803); test: Inhibition of full length Escherichia coli His6-tagged LepB expressed in Escherichia coli C43(DE3) assessed as residual activity at 0.01 uM using dabcyl-VEVGGTATAGAFSRPGLE-(EDANS) as substrate preincubated for 10 mins followed by substrate addition measured for 2 hrs by FRET assay relative to control; summary of the method: as §1
# [11] = molecular target: Signal peptidase I (Escherichia coli K-12) (UniProt P00803); test: Inhibition of full length Escherichia coli His6-tagged LepB expressed in Escherichia coli C43(DE3) assessed as residual activity at 0.001 uM using dabcyl-VEVGGTATAGAFSRPGLE-(EDANS) as substrate preincubated for 10 mins followed by substrate addition measured for 2 hrs by FRET assay relative to control; summary of the method: as §1
# [12] = molecular target: Signal peptidase I (Escherichia coli K-12) (UniProt P00803); test: Inhibition of full length Escherichia coli His6-tagged LepB expressed in Escherichia coli C43(DE3) assessed as residual activity at 0.0005 uM using dabcyl-VEVGGTATAGAFSRPGLE-(EDANS) as substrate preincubated for 10 mins followed by substrate addition measured for 2 hrs by FRET assay relative to control; summary of the method: as §1
# Escherichia coli [13] = test: Antibacterial activity against wild type Escherichia coli ATCC 25922 after 16 to 20 hrs by broth microdilution assay; type: functional
# Summary of the method: (§2)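 MIC by broth microdilution in cation-adjusted Mueller-Hinton II medium, following EUCAST and CLSI guidelines; panel of Gram-negative strains plus S. aureus ATCC 29213.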
# Escherichia coli [14] = test: Antibacterial activity against Escherichia coli CH3130 harboring tolC deletion mutant after 16 to 20 hrs by broth microdilution assay; type: functional
# Summary of the method: (§3)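 Broth microdilution MIC in cation-adjusted Mueller-Hinton II medium, following EUCAST and CLSI guidelines; tested on a panel of Gram-negative strains plus S. aureus ATCC 29213 (wild-type).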
# Escherichia coli [15] = test: Antibacterial activity against Escherichia coli D22 harboring lpxC mutant after 16 to 20 hrs by broth microdilution assay; type: functional; summary of the method: as §3
# Pseudomonas aeruginosa [16] = test: Antibacterial activity against wild type Pseudomonas aeruginosa PAO1 after 16 to 20 hrs by broth microdilution assay; type: functional; summary of the method: as §2
# Pseudomonas aeruginosa [17] = test: Antibacterial activity against wild type Pseudomonas aeruginosa PAO750 harboring efflux defective mutant after 16 to 20 hrs by broth microdilution assay; type: functional; summary of the method: as §3
# Klebsiella pneumoniae = test: Antibacterial activity against wild type Klebsiella pneumoniae […] after 16 to 20 hrs by broth microdilution assay; type: functional; summary of the method: as §2
# Staphylococcus aureus = test: Antibacterial activity against wild type Staphylococcus aureus ATCC 29213 after 16 to 20 hrs by broth microdilution assay; type: functional; summary of the method: as §2
# Acinetobacter baumannii = test: Antibacterial activity against wild type Acinetobacter baumannii ATCC 19606 after 16 to 20 hrs by broth microdilution assay; type: functional; summary of the method: as §2
# [18] = Cytotoxicity against human HepG2 cells assessed as reduction in cell viability after 72 hrs by fluorescein diacetate dye based fluorometric microculture assay; type: toxicity
# Summary of the method: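 FMCA on HepG2 cells read at 72 h. Survival index (%) is fluorescence in test wells as percent of control cultures, with blank values subtracted. IC50 was obtained by non-linear regression of log concentration-effect curves.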
# [19] = Hemolytic activity against human RBC at 100 uM after 45 mins by spectrophotometric method relative to control; type: ADME, cell-based, Erythrocyte; details: red blood cells (RBC), read-out: Activity
# Summary of the method: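 Hemolysis was tested using red blood cells from heparinized human blood.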
# [20] = molecular target: Signal peptidase I (Escherichia coli K-12) (UniProt P00803); test: Inhibition of full length Escherichia coli His6-tagged LepB expressed in Escherichia coli C43(DE3) assessed as residual activity at 0.005 uM using dabcyl-VEVGGTATAGAFSRPGLE-(EDANS) as substrate preincubated for 10 mins followed by substrate addition measured for 2 hrs by FRET assay relative to control; summary of the method: as §1
# [21] = molecular target: Signal peptidase I (Escherichia coli K-12) (UniProt P00803); test: Inhibition of full length Escherichia coli His6-tagged LepB expressed in Escherichia coli C43(DE3) assessed as residual activity at 0.313 uM using dabcyl-VEVGGTATAGAFSRPGLE-(EDANS) as substrate preincubated for 10 mins followed by substrate addition measured for 2 hrs by FRET assay relative to control; summary of the method: as §1
# [22] = molecular target: Signal peptidase I (Escherichia coli K-12) (UniProt P00803); test: Inhibition of full length Escherichia coli His6-tagged LepB expressed in Escherichia coli C43(DE3) assessed as residual activity at 0.078 uM using dabcyl-VEVGGTATAGAFSRPGLE-(EDANS) as substrate preincubated for 10 mins followed by substrate addition measured for 2 hrs by FRET assay relative to control; summary of the method: as §1
# [23] = molecular target: Signal peptidase I (Escherichia coli K-12) (UniProt P00803); test: Inhibition of full length Escherichia coli His6-tagged LepB expressed in Escherichia coli C43(DE3) assessed as residual activity at 0.039 uM using dabcyl-VEVGGTATAGAFSRPGLE-(EDANS) as substrate preincubated for 10 mins followed by substrate addition measured for 2 hrs by FRET assay relative to control; summary of the method: as §1
# Sequence of Signal peptidase I (Escherichia coli K-12) (P00803 whole entry): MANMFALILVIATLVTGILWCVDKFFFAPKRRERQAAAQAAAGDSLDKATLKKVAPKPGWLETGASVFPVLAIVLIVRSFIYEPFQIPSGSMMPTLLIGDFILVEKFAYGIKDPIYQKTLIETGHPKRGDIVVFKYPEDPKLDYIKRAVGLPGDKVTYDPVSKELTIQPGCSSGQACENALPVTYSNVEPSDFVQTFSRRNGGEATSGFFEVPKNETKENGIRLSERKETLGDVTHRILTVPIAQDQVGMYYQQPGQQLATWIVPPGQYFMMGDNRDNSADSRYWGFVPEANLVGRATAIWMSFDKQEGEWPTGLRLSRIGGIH
# Sequence of Signal peptidase I (P00803 whole entry): as above
Compound,pIC50 (Signal peptidase I),Activity [1],Activity [2],inhibition [3],Activity [5],Activity [6],Activity [7],Activity [8],Activity [9],Activity [10],Activity [11],Activity [12],MIC (Escherichia coli [13]),MIC (Escherichia coli [14]),MIC (Escherichia coli [15]),MIC (Pseudomonas aeruginosa [16]),MIC (Pseudomonas aeruginosa [17]),MIC (Klebsiella pneumoniae),MIC (Staphylococcus aureus),MIC (Acinetobacter baumannii),also measured
CCCCCCc1ccc(-c2ccc(C(=O)N3CC(CN)C[C@H]3C(=O)N[C@H](C(=O)N[C@@H](C)C(=O)N[C@@H](CC(N)=O)C(=O)N[C@@H](C)B3O[C@@H]4C[C@@H]5C[C@@H](C5(C)C)[C@]4(C)O3)[C@H](C)O)cc2)cc1 (some centres undefined),7.74,0.353%,4.04%,> 50%,88.8%,0.881%,5.53%,6.31%,37.6%,81.6%,89.7%,99.3%,32 µg/mL,4 µg/mL,1 µg/mL,64 µg/mL,8 µg/mL,16 µg/mL,0.5 µg/mL,32 µg/mL,"Activity [4]: 3.93%; IC50 at 72 h [18]: 18.6 µM; hemolysis at 0.75 h, 100 µM [19]: 5.7%"
CCCCCCc1ccc(-c2ccc(C(=O)N3CCC[C@H]3C(=O)N[C@H](C(=O)N[C@@H](C)C(=O)N[C@@H](CC(N)=O)C(=O)N[C@@H](C)B3O[C@@H]4C[C@@H]5C[C@@H](C5(C)C)[C@]4(C)O3)[C@H](C)O)cc2)cc1,7.92,7.64%,11.2%,> 50%,92.8%,11.4%,16%,16.9%,51.2%,57%,94.4%,100%,> 64 µg/mL,64 µg/mL,16 µg/mL,> 64 µg/mL,> 64 µg/mL,> 64 µg/mL,4 µg/mL,> 64 µg/mL,"Activity [20]: 82.2%; Activity [21]: 17.4%; Activity [22]: 11.5%; Activity [23]: 16.8%; IC50 at 72 h [18]: 4.7 µM; hemolysis at 0.75 h, 100 µM [19]: 1.1%"
